# A selection: hits, their analogues and other compounds. The true share with any hit is near 2.5%.
# TRPC4 inh = inhibitors of mouse TRPC4 channel, primary screen, Fluo4 calcium, HEK293 TRPC4beta/mu-opioid cells; B-score at 10 µM; 300,000 tested, 0.39% active; Short transient receptor potential channel 4 (Mus musculus), Q9QUQ5; DAMGO-evoked Fluo4 calcium flux; stronger effect = lower value;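 active means B-score over 3 SD under the library average, no early fluorescence shift, positive overall ratio signal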
# Target sequence (Q9QUQ5 whole entry, looked up): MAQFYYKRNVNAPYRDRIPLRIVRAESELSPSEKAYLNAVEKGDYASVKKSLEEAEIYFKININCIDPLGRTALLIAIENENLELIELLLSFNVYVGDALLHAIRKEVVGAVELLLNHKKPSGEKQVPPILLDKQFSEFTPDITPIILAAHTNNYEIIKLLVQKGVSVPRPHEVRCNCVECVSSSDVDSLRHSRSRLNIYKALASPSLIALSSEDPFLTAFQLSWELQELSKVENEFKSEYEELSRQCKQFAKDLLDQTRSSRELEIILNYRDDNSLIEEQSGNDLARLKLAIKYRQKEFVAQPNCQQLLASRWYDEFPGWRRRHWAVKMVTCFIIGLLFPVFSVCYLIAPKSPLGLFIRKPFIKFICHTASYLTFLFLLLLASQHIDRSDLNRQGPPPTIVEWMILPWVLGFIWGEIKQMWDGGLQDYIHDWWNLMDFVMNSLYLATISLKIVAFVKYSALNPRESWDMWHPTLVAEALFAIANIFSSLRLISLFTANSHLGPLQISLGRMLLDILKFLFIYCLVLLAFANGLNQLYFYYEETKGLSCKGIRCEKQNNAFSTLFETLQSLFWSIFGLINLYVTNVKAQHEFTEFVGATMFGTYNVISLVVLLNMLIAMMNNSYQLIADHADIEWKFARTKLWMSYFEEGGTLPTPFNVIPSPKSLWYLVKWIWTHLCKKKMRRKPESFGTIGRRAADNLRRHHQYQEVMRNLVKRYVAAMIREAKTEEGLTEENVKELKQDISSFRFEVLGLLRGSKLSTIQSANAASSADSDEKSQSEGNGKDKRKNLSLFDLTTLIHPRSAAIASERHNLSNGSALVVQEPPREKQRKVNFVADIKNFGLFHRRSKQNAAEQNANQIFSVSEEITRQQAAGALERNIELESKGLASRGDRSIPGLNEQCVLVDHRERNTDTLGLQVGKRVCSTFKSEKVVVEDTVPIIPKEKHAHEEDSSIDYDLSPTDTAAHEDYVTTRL
#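 Material: HEK293 cells with stable TRPC4beta plus mu-opioid receptor expression / Probe or stimulus: DAMGO in two steps, submaximal then maximal / Compound: single concentration per test compound / Technique: kinetic Fluo4 fluorescence imaging of calcium influx / Read-out: per-well B score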
# TRPC6 inh = mouse TRPC6 channel inhibitors, primary screen, cell-based, HEK293, membrane potential dye; B-score at 10 µM; Short transient receptor potential channel 6 (Mus musculus), Q61143; 310,000 tested, 1.1% active; ACh-evoked depolarization; stronger effect = lower value;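 active means B-score under library mean minus 3 SD, initial fluorescence not abnormally high, positive integrated signal ratio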;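 further: B-score derived from integrated fluorescence ratio over the kinetic read; more negative B-score means stronger inhibition of depolarization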
# DSG3 Ab inh = inhibitors of pemphigus antibody binding to DSG3, primary screen, biochemical, bead-based, flow cytometry, scFv-GFP | DSG3-coupled beads, scFv-anti-DSG3-GFP binding; stronger effect = lower value | binding (percent of control), % at 10 µM | Desmoglein-3 (Homo sapiens), P32926 | 310,000 tested, 0.48% active;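 active means binding more than 3 SD below its plate's average and above zero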;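 further: hits lower antibody fragment binding to DSG3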
# TRPC4 PAM = positive allosteric modulators of TRPC4, primary screen, cell-based, mouse TRPC4beta, HEK293 mu-opioid, Fluo-4 calcium | Short transient receptor potential channel 4 (Mus musculus), Q9QUQ5 | DAMGO EC20, Fluo-4 Ca2+ flux; stronger effect = higher value | B-score at 10 µM | 310,000 tested, 0.42% active | AID 2227, 2009;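 active means B-score of calcium response area above 5 SD of library B-scores, with initial fluorescence ratio within 5 SD of library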;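 further: B-score of integrated fluorescence ratio over time as area under calcium response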
# TRPC4 agonist = activators of mouse TRPC4 channel, primary screen, Fluo4 calcium, HEK293 TRPC4beta/mu-opioid cells; Short transient receptor potential channel 4 (Mus musculus), Q9QUQ5; Fluo4 calcium fluorescence; stronger effect = higher value; B-score at 10 µM; 310,000 tested, 0.49% active; AID 2237, 2010;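 active means B-score above 5 SD of library B-scores, and initial fluorescence ratio not above library mean plus 5 SD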;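 further: positive B-score marks a calcium rise read as TRPC4 activation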
#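 system = HEK293 cells stably co-expressing mouse TRPC4beta and mu-opioid receptor | schedule = Fluo4 dye loading 45 min at room temperature, 110 s recording | measure = B-scored integrated calcium fluorescence ratio | signal = Fluo4 calcium-sensitive dye fluorescence, kinetic, 1 Hz baseline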
# TRPC6 act = mouse TRPC6 channel activators, primary screen, cell-based, HEK293, membrane potential dye | B-score at 10 µM | HEK293-TRPC6 membrane potential dye fluorescence; stronger effect = higher value | AID 2550, 2010 | 310,000 tested, 0.13% active;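 active means B-score of the integrated fluorescence ratio above library mean plus 3 SD, and starting fluorescence ratio within library mean plus 5 SD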;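 further: higher score means more depolarization so channel activation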
# The depositor's hits bear a star; i = inactive; ? = inconclusive; . = no result shown.
SMILES,TRPC4 inh,TRPC6 inh,DSG3 Ab inh,TRPC4 PAM,TRPC4 agonist,TRPC6 act
OC1(c2ccc(Br)cc2)CN(c2ccccc2)C2=[N+]1CCS2 (configuration not stated),i,i,115,i,93*,i
CCc1cc(-c2[nH]ncc2-c2nc3ccccc3n2C)c(O)cc1O,i,i,92,i,i,i
O=C(NC1CCCCC1)N1CCN(c2ccccc2)CC1,i,i,106,i,i,i
COCCn1c(SCc2ccc(F)cc2)nc2ccccc2c1=O,-6*,i,95,i,i,i
c1cc(CNCCN2CCNCC2)ccn1,.,.,58*,.,.,.
Cc1cc(C)c2c(=O)n(CC(=O)Nc3ccc(Br)c(C)c3)sc2n1,i,i,89,i,i,i
COc1cccc(N2C(=O)C3CCCN3C2c2cccs2)c1 (configuration not stated),i,i,103,i,43*,i
Cc1c(S(=O)(=O)N2CCN(c3cccc(C(F)(F)F)c3)CC2)c(=O)n(C)c(=O)n1C,i,i,87,i,i,i
CCC(Cc1ccccc1)NS(=O)(=O)c1c(C)nc2sccn2c1=O (configuration not stated),i,i,94,i,i,i
COc1ccc(C(=O)Nc2ccc3[nH]ccc3c2)cc1OC,i,i,85*,i,i,i
COCCCNC(=O)c1c(N)n(/N=C/c2cccs2)c2nc3ccccc3nc12,i,i,79*,i,i,i
CC1(c2ccccc2)CC(C)(C)N(C(N)=O)c2ccccc21 (configuration not stated),i,i,111,i,i,i
CCCn1c(SCC(=O)N(C)CC(=O)Nc2ccc(Cl)cc2)n[nH]c1=O,.,.,91,.,.,.
CN1C=CC=C/C1=C1\SC(=S)N(c2ccccc2)C1=O,i,i,98,i,i,i
CC(C)(C)OC(=O)N1CCCC(C(=O)Nc2ccc(C(=O)NCCc3ccccc3)cc2)C1 (configuration not stated),.,.,102,.,.,.
COc1ccc(Cl)c2sc(N(CCN(C)C)C(=O)CCS(=O)(=O)c3ccc(C)cc3)nc12,i,i,97,23*,i,i
O=C(c1ccc(Cl)c(Cl)c1)N1CCN(c2ccccn2)CC1,i,i,116,i,i,i
Cc1ccc(Cl)cc1N1CCN(Cc2nc3c(c(=O)[nH]c(=O)n3C)n2CCc2ccccc2)CC1,i,i,85,i,i,i
COc1ccc(C(CNC(=O)C2CC(=O)N(Cc3ccc(C)cc3)C2)N(C)C)cc1 (configuration not stated),i,i,.,i,66*,i
Cc1cc2cc(CNC(=O)NC3CCCCC3)ccc2[nH]1,i,i,74*,i,i,i
O=C(O)CCC(=O)Nc1cc(C(F)(F)F)cc(C(F)(F)F)c1,i,i,109,i,i,i
CCN(CC(=O)Nc1c(F)cccc1F)C(=O)/C=C/c1ccc(Br)s1,i,i,100,i,i,i
CN1CCN(CC(=O)Nc2c(C#N)cnn2-c2ccccc2)CC1,i,i,104,i,59*,i
COc1ccc(NC(=O)NC2CCCc3ccccc32)c(OC)c1 (configuration not stated),i,i,119,i,i,i
OC(CC#CCN1CCCCC1)(c1ccccc1)c1ccccc1,i,i,119,i,i,i
SMILES,TRPC4 inh,TRPC6 inh,DSG3 Ab inh,TRPC4 PAM,TRPC4 agonist,TRPC6 act
N#CCCN(C(=O)Nc1ccc(Cl)cc1)c1ccccc1,i,i,.,i,i,i
CCN(CC)CCN(C(=O)CN1C(=O)c2ccccc2C1=O)c1nc2cc3c(cc2s1)OCO3,i,-8.7*,111,i,i,i
CCN(CC(=O)NCc1ccc(Cl)cc1)C(=O)CCOc1ccc(C)cc1,i,i,?,i,i,i
Cc1csc2c(N3CCN(C(=O)Nc4ccc(OC(F)(F)F)cc4)CC3)ncnc12,i,i,106,i,98*,i
CC(C)NC(=O)c1nc2c(nnn2Cc2cccc(Cl)c2)c(=O)[nH]1,i,i,115,i,i,i
Cc1cc(N(CCO)CCO)ccc1C(c1ccc(N(CCO)CCO)cc1C)c1ccccc1Cl,i,i,121,11*,i,i
O=C(Nc1ccc2ccccc2c1)N1CCCN(CCOc2ccccc2)CC1,i,i,.,i,i,i
CCN1CCN(c2ncc(C(=O)Nc3cc(Cl)ccc3OC)c3ccccc23)CC1,i,i,.,12*,i,i
CCN1CCN(C(=O)C2CCN(c3nnc(C)c4c(C)n(-c5ccc(C)cc5)nc34)CC2)CC1,-5*,i,127,i,i,i
COc1ccc(CCNC(=O)CCCn2c(=S)[nH]c3ccsc3c2=O)cc1OC,.,.,105,.,.,.
CC(C)N1CCN(C(=O)c2ccc(NC(=O)c3ccc(Br)o3)cc2)CC1,.,.,68*,.,.,.
COc1ccc(N(CC(=O)NCc2ccccc2OC)S(=O)(=O)c2ccc(C)cc2)cc1Cl,i,i,103,i,i,i
CNC(=S)NNC(=O)c1cccn(Cc2cccc(Cl)c2)c1=O,i,i,101,13*,i,i
Cc1cc(C)c(C)c(S(=O)(=O)NCc2ccco2)c1C,i,i,.,26*,i,i
COc1ccc(C)cc1NC(=O)c1ccc2c(c1)C(=O)N(Cc1ccncc1)C2=O,.,.,101,.,.,.
COC1=CC(=O)C(OC)=C(OC)C1=O,.,.,120,.,.,.

# Screening results deposited in PubChem BioAssay by several laboratories.
